Measured values taken from paper PMC3516907 (ChemMedChem, 2010).

Tests used:
ER in MCF7 cells = test: ER degradation in MCF7 cells by immunofluorescence; assay type: cell-based, human
In short: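 MCF7 cells were grown on ethanol/UV-sterilised coverslips for 24 h, then switched to phenol-red-free RPMI with 5% charcoal/dextran-treated FBS. Compounds were diluted in this medium from a DMSO vehicle and applied for 48 h. Cells were fixed in 4% PFA, permeabilised with 0.2% Triton X-100, and blocked in 10% goat serum/0.1% BSA in PBST. Staining used anti-ER with an Alexa Fluor 488 secondary and DAPI mounting, imaged by inverted fluorescence microscopy.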

[1] = system: endogenous ER in MCF7 breast cancer cells; test: ER degradation in MCF7 cells by western blotting; assay type: cell-based, human; details: with/without proteasome inhibitor epoxomicin (Fig 3B)
In short: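 MCF7 cells at 70% confluence, held at least 24 h in RPMI with 5% charcoal-dextran FBS, were treated 48 h (DMSO vehicle). Lysis was 1 h on ice in Tris/NaCl/NP40/Triton X-100 buffer with protease inhibitors, with Bradford protein assay. Equal protein ran on 10% SDS-PAGE and was blotted to PVDF. Anti-ER was applied overnight at 4°C, secondary 1 h at room temperature. Detection was ECL/film, reprobed for β-actin loading.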

Compound: -Leu-Ala-Pro^OHTyr-Ile-Bzl [PROTAC 24]
- ER signal (green, FITC) by immunofluorescence vs DMSO control (ER in MCF7 cells; 48h treatment, 25 μM PROTACs, 10 nM E2 (Fig 3A top row)): attenuation of ER signal (green) was observed
- proteasome dependence of ER degradation (western blot) [1]: confirmed via western blotting

Compound: C[C@]12CC[C@@H]3c4ccc(O)cc4CC[C@H]3[C@@H]1CC[C@@H]2O [E2, 17β-estradiol]
- ER signal by immunofluorescence on co-treatment with epoxomicin (ER in MCF7 cells; 48h, 25 μM PROTACs or 10 nM E2 plus epoxomicin (Fig 3A bottom row)): blocked by co-treatment with epoxomicin
- proteasome dependence of ER degradation (western blot) [1]: confirmed via western blotting
